Experimental data gathered from unrelated publications.
MAL12: Alpha-glucosidase MAL12 (MAL12, Saccharomyces cerevisiae S288c, UniProt P53341)
ADRA1A: Alpha-1A adrenergic receptor (ADRA1A, Homo sapiens, UniProt P35348)

COc1cc(O)c2c(c1)oc(=O)c1c3cc(O)c(O)cc3oc21  inhibition (MAL12; enzyme activity; inhibitor; absorbance; 128 µM): ~90%
COc1cc2c3c(c1OC)-c1c(OC)ccc(N4CCOCC4)c1CC3N(C)CC2 (stereo not shown)  inhibition (ADRA1A; ligand displacement; radioligand; 10 µM): 65%
NC/C(=C\F)COc1cccc(Cn2c(=S)[nH]c(=O)c3[nH]cnc32)c1  inhibition (Histamine H2 receptor (HRH2, Homo sapiens, UniProt P25021); ligand displacement; radioligand; 10 µM): < 50%
CCCCCCCCCCCC(=O)OCC(C)(C)CC1=C(O)C(=O)c2ccccc2C1=O  inhibition (MAL12; enzyme activity; inhibitor; 50 µM): > 70%
COc1cc2c3c(c1OC)-c1c(OC)ccc(Br)c1CC3N(C)CC2 (stereo not shown)  inhibition (ADRA1A; ligand displacement; radioligand; 10 µM): 95%
C[C@H]1O[C@H](O[C@H]2[C@H](O)[C@@H](O)[C@@H](O[C@H]3[C@H](O)[C@@H](O)C(O)O[C@@H]3CO)O[C@@H]2CO)[C@H](O)[C@@H](O)[C@@H]1N[C@H]1C=C(CO)[C@@H](O)[C@H](O)[C@H]1O (stereo partly shown)  inhibition (MAL12; enzyme activity; inhibitor; absorbance; 50 µM): 37.9%
CCCCCCCCCCCCCCCCCC(=O)OCC(C)(C)CC1=C(O)C(=O)c2ccccc2C1=O  inhibition (MAL12; enzyme activity; inhibitor; 50 µM): > 70%
O=c1c(O)c(-c2ccc(O)c(O)c2)oc2cc(O)cc(O)c12  inhibition (MAL12; enzyme activity; inhibitor; absorbance; 50 µM): 98.7%
CC[N+]1(C)CCc2cc(OC)c(OC)c3c2C1Cc1cccc(OC)c1-3 (stereo not shown)  inhibition (ADRA1A; ligand displacement; radioligand; 10 µM): 13%
O=c1c(O)c(-c2ccc(O)c(O)c2)oc2c(Br)c(O)c(Br)c(O)c12  inhibition (MAL12; enzyme activity; inhibitor; absorbance; 50 µM): 95.8%
COc1cc2c3c(c1OC)-c1c(OC)ccc(Cl)c1CC3N(C)CC2 (racemic)  inhibition (ADRA1A; ligand displacement; radioligand; 10 µM): 99%
O=c1cc(-c2ccc(O)cc2)oc2cc(O)cc(O)c12  inhibition (MAL12; enzyme activity; inhibitor; absorbance; 50 µM): 78.6%
C#Cc1cc(-c2cc(Nc3nc(N[C@@H](C)c4ccc(F)cn4)ncc3Cl)n[nH]2)ccc1C=O  inhibition (Tyrosine-protein kinase Lyn (LYN, Homo sapiens, UniProt P07948); enzyme activity; inhibitor; 0.2 µM): 89.2%
